Measured values pooled from the literature.
Each line is one published result; the experiments were not run side by side.
Target: Activated CDC42 kinase 1 (TNK2, Homo sapiens, UniProt Q07912)

The remaining binding of `Nc1ncc(-c2nc(N3CCOCC3)nc(N3CCOCC3)n2)c(C(F)F)n1` is reported as 85% (binding, competition with immobilised ligand; 10 µM).
`COc1ncccc1-c1cnn2ccc(N3CCN(C(=O)OC(C)C)CC3)nc12` gave a remaining binding of 94% (binding, competition with immobilised ligand; 1 µM).
`Cn1cncc1[C@](O)(COc1ccc(C#N)cc1-c1ccc(OC(F)(F)F)cc1)c1ccc(C#N)cc1` gave a remaining binding of 100% (cell-free assay, competition with immobilised ligand; 1 µM).
`Cn1cc(-c2cc(F)cc(N3CCn4c(cc5c4CCCC5)C3=O)c2CO)cc(Nc2ccc(N3CCN(C4COC4)CC3)cn2)c1=O` has an inhibition of 1% (enzyme activity, inhibitor; 0.1 µM).
`COc1cc(Nc2ncc(F)c(Nc3ccc4c(n3)NC(=O)C(C)(C)O4)n2)cc(OC)c1OC` gave an inhibition of 99% (binding; 10 µM).
The remaining activity of `CC(C)(C)c1cc(C=C(C#N)C#N)cc(Br)c1O` is reported as 93.1% (enzyme activity, inhibitor; 0.5 µM).
For `COc1cc(Cl)c(C(=O)N[C@@H](CN[C@H]2CC[C@@H](N)CC2)Cc2ccc(C#N)cc2)cc1-c1ccc(CN[C@H](C)c2ccc(C)cc2)o1`, the remaining activity was 107% (enzyme activity, inhibitor; 1 µM).
For `Cn1cc(-c2cccc(N3CCc4c(sc5c4CC(C)(C)C5)C3=O)c2CO)cc(Nc2ccncn2)c1=O`, the inhibition was 0% (enzyme activity, inhibitor; 1 µM).
`O=c1[nH]c2ccccc2n1C1CCN(Cc2ccc(-c3[nH]c4cc5ncnc5cc4nc3-c3ccccc3)cc2)CC1` has a remaining signal of 92.3% (cell-free assay; 0.5 µM).
